EPA's CvTdb concentration-time database
Several values for one entry are separate records, joined by “and”; a condition that tells them apart may be missing. Identical values can stand only once.

What was measured:
Rat [1] = assay: concentration in brain after dosing; conditions: 0.5 h; dosed: 2-Methyltetrahydrofuran; 40 mg/kg; iv; Male; Harlan Sprague Dawley
Rat [2] = assay: concentration in plasma after dosing; conditions: 4 h; dosed: 2-Methyltetrahydrofuran; 40 mg/kg; iv; Male; Harlan Sprague Dawley
Rat [3] = assay: concentration in brain after dosing; conditions: 0.75 h; dosed: 2-Methyltetrahydrofuran; 40 mg/kg; iv; Male; Harlan Sprague Dawley
Rat [4] = assay: concentration in brain after dosing; conditions: 2 min; dosed: 2-Methyltetrahydrofuran; 40 mg/kg; iv; Male; Harlan Sprague Dawley
Rat [5] = assay: concentration in brain after dosing; conditions: 6 h; dosed: Fluorotelomer alcohol 8+2; 80 mg/kg; oral; Female; Harlan Sprague Dawley
Rat [6] = assay: concentration in liver after dosing; conditions: 6 h; dosed: Fluorotelomer alcohol 8+2; 24 mg/kg; oral; Male; Harlan Sprague Dawley
Rat [7] = assay: concentration in kidney after dosing; conditions: 3 h; dosed: Fluorotelomer alcohol 8+2; 80 mg/kg; oral; Female; Harlan Sprague Dawley
Rat [8] = assay: concentration in brain after dosing; conditions: 6 h; dosed: Fluorotelomer alcohol 8+2; 80 mg/kg; oral; Female; Harlan Sprague Dawley; remark: listed apart in the source
Rat [9] = assay: concentration in plasma after dosing; conditions: 0.25 h; dosed: 678-39-7; 12 mg/kg; iv; Male; F344
Rat [10] = assay: concentration in kidney after dosing; conditions: 6 h; dosed: Fluorotelomer alcohol 8+2; 80 mg/kg; oral; Female; Harlan Sprague Dawley
Rat [11] = assay: concentration in kidney after dosing; conditions: 0.5 h; dosed: Fluorotelomer alcohol 8+2; 24 mg/kg; oral; Male; Harlan Sprague Dawley
Rat [12] = assay: concentration in plasma after dosing; conditions: 0.25 h; dosed: Gemfibrozil; 50 mg/kg; oral; Male; Sprague-Dawley
Rat [13] = assay: concentration in plasma after dosing; conditions: 6 h; dosed: Gemfibrozil; 4.29 mg/kg; oral; Male; Sprague-Dawley
Rat [14] = assay: concentration in plasma after dosing; conditions: 5 min; dosed: Gemfibrozil; 100 mg/kg; oral; Male; Sprague-Dawley
Rat [15] = assay: concentration in plasma after dosing; conditions: 15 h; dosed: Gemfibrozil; 4.29 mg/kg; oral; Male; Sprague-Dawley
Rat [16] = assay: concentration in plasma after dosing; conditions: 4 h; dosed: Gemfibrozil; 4.29 mg/kg; oral; Male; Sprague-Dawley
Rat [17] = assay: concentration in plasma after dosing; conditions: 0.5 h; dosed: Gemfibrozil; 4.29 mg/kg; oral; Male; Sprague-Dawley
Rat [18] = assay: concentration in plasma after dosing; conditions: 5 min; dosed: Gemfibrozil; 50 mg/kg; oral; Male; Sprague-Dawley
Rat [19] = assay: concentration in plasma after dosing; conditions: 24 h; dosed: Gemfibrozil; 50 mg/kg; oral; Male; Sprague-Dawley
Rat [20] = assay: concentration in plasma after dosing; conditions: 1 h; dosed: Perfluorohexanoic Acid; 40 mg/kg; iv; Female; Harlan Sprague-Dawley
Rat [21] = assay: concentration in kidney after dosing; conditions: 6 h; dosed: Perfluorohexanoic Acid; 80 mg/kg; oral; Male; Harlan Sprague Dawley
Rat [22] = assay: concentration in liver after dosing; conditions: 6 h; dosed: Perfluorohexanoic Acid; 80 mg/kg; oral; Male; Harlan Sprague Dawley
Rat [23] = assay: concentration in plasma after dosing; conditions: 0.75 h; dosed: Perfluorohexanoic Acid; 40 mg/kg; iv; Female; Harlan Sprague-Dawley
Rat [24] = assay: concentration in liver after dosing; conditions: 864 h; dosed: Perfluorooctane Sulfonate; 2 mg/kg; oral; Female; Harlan Sprague Dawley
Rat [25] = assay: concentration in kidney after dosing; conditions: 24 h; dosed: Perfluorooctane Sulfonate; 2 mg/kg; oral; Female; Harlan Sprague Dawley
Rat [26] = assay: concentration in liver after dosing; conditions: 864 h; dosed: Perfluorooctane Sulfonate; 2 mg/kg; oral; Female; Harlan Sprague Dawley; remark: listed apart in the source
Rat [27] = assay: concentration in plasma after dosing; conditions: 24 h; dosed: Perfluorooctane Sulfonate; 2 mg/kg; oral; Female; Harlan Sprague Dawley
Rat [28] = assay: concentration in plasma after dosing; conditions: 1848 h; dosed: Perfluorooctane Sulfonate; 2 mg/kg; oral; Female; Harlan Sprague Dawley
Rat [29] = assay: concentration in brain after dosing; conditions: 24 h; dosed: Perfluorooctane Sulfonate; 2 mg/kg; oral; Female; Harlan Sprague Dawley
Rat [30] = assay: concentration in kidney after dosing; conditions: 1848 h; dosed: Perfluorooctane Sulfonate; 20 mg/kg; oral; Male; Harlan Sprague Dawley
Rat [31] = assay: concentration in plasma after dosing; conditions: dosed: Perfluorooctane Sulfonate, 2 mg/kg, iv, Male, F344
Rat [32] = assay: concentration in liver after dosing; conditions: 24 h; dosed: Perfluorooctane Sulfonate; 2 mg/kg; oral; Female; Harlan Sprague Dawley
Rat [33] = assay: concentration in brain after dosing; conditions: 3360 h; dosed: Perfluorooctane Sulfonate; 20 mg/kg; oral; Male; Harlan Sprague Dawley
Rat [34] = assay: concentration in kidney after dosing; conditions: 24 h; dosed: Perfluorooctane Sulfonate; 2 mg/kg; oral; Female; Harlan Sprague Dawley; remark: listed apart in the source
Rat [35] = assay: concentration in brain after dosing; conditions: 24 h; dosed: Perfluorooctane Sulfonate; 20 mg/kg; oral; Female; F344
Rat [36] = assay: concentration in plasma after dosing; conditions: dosed: Perfluorooctane Sulfonate, 2 mg/kg, iv, Female, Harlan Sprague-Dawley
human = assay: concentration in expired air after dosing; conditions: dosed: trichloroethylene, 100 ppm, inhalation, duration: 4 hr, person
How it was run: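 A PubMed search, classifier screening and manual review identified published in vivo toxicokinetic studies, which together with two structured collections supplied concentration-versus-time and amount-versus-time points. Points were mostly digitised from plot screenshots with WebPlotDigitizer, otherwise copied from tables. Dose, route, subject details and medium were hand-curated from each paper, and sampling and analytical methods are those of the sources, often unreported.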

CC1CCCO1 (configuration not stated) [2-Methyltetrahydrofuran]
Conditions | concentration in brain [ng/mL] | concentration in plasma [ng/mL]
Rat [1] | 16200 | –
Rat [2] | – | 312
Rat [3] | 11300 | –
Rat [4] | 34000 | –

O=C(O)CCC(F)(F)C(F)(F)C(F)(F)C(F)(F)C(F)(F)C(F)(F)C(F)(F)F [Fluorotelomer acid 7+3]
Conditions | concentration in brain [ng/g] | concentration in kidney [ng/g] | concentration in liver [ng/g] | concentration in plasma [ng/mL]
Rat [5] | 1470 | – | – | –
Rat [6] | – | – | 1860 | –
Rat [7] | – | 5820 | – | –
Rat [8] | 1040 | – | – | –
Rat [9] | – | – | – | 51.7
Rat [10] | – | 3960 | – | –
Rat [11] | – | 198 | – | –

Cc1ccc(C)c(OCCCC(C)(C)C(=O)O)c1 [Gemfibrozil]
Conditions | concentration in plasma [ng/mL]
Rat [12] | 14400
Rat [13] | 388
Rat [14] | 1690
Rat [15] | 131
Rat [16] | 238
Rat [17] | 424
Rat [18] | 7230
Rat [19] | 846

O=C(O)C(F)(F)C(F)(F)C(F)(F)C(F)(F)C(F)(F)F [Perfluorohexanoic Acid]
Conditions | concentration in kidney [ng/g] | concentration in liver [ng/g] | concentration in plasma [ng/mL]
Rat [20] | – | – | 1240
Rat [21] | 10600 | – | –
Rat [22] | – | 9200 | –
Rat [23] | – | – | 1570

O=S(=O)([O-])C(F)(F)C(F)(F)C(F)(F)C(F)(F)C(F)(F)C(F)(F)C(F)(F)C(F)(F)F [Perfluorooctane Sulfonate]
Conditions | concentration in brain [ng/g] | concentration in kidney [ng/g] | concentration in liver [ng/g] | concentration in plasma [ng/mL]
Rat [24] | – | – | 11100 | –
Rat [25] | – | 9700 | – | –
Rat [26] | – | – | 11100 | –
Rat [27] | – | – | – | 5040
Rat [28] | – | – | – | 987
Rat [29] | 553 | – | – | –
Rat [30] | – | 4810 | – | –
Rat [32] | – | – | 30300 | –
Rat [33] | 890 | – | – | –
Rat [34] | – | 8400 | – | –
Rat [35] | 7400 | – | – | –

concentration in plasma [ng/mL]
Conditions | 5 min | 12 h | 24 h | 864 h | 3216 h
Rat [31] | – | 4350 | – | 995 | 99.5
Rat [36] | 5920 | – | 5370 | – | –

ClC=C(Cl)Cl [trichloroethylene]
human
Conditions | concentration in expired air
0.1172 h | 7.17 ppm
0.1972 h | 5.83 ppm
0.3304 h | 5.7 ppm
0.4637 h | 4.83 ppm
0.9967 h | 2.59 ppm
2.009 h | 1.89 ppm
4.021 h | 1.39 ppm
5.993 h | 1.35 ppm
8.019 h | 1.01 ppm
10.04 h | 1.08 ppm
12.02 h | 0.874 ppm
38 s | 21.7 ppm
230 s | 14.3 ppm and 10.8 ppm
